# This is a sample that favours compounds with a hit; in the whole collection about 1.8% have one here.
# M5 antag: human M5 muscarinic receptor antagonists, primary screen, CHO cells, Fluo-8 calcium fluorescence | actives 0.59% (n = 360,000) | inhibition, % at 3 µM | Muscarinic acetylcholine receptor M5 (Homo sapiens), P08912 | AID 624040, 2012 | CHO-hM5 cells, ACh EC80;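 active means inhibition above a per-plate cutoff, the mean of that plate's test compounds plus 3 SD, cut at about 27% in these data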
# CHRM5 agonist: human M5 muscarinic receptor agonists, primary screen, CHO-K1 cells, Fluo-8 calcium fluorescence; AID 624037, 2012; CHO-K1 hM5 cells; 0% DMSO wells, 100% maximal acetylcholine response; actives 0.19% (n = 360,000); Muscarinic acetylcholine receptor M5 (Homo sapiens), P08912; activation, % at 3 µM;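 active means activation above the run's mean over test compounds plus 3 SD, cut at about 23% in these data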;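 further: signal is peak over basal fluorescence ratio across the kinetic read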
# CHRM4 agonist: human M4 muscarinic receptor agonists, primary screen, CHO-K1 cells, Fluo-8 calcium fluorescence. AID 624127, 2012. CHO-K1 hM4/Gqi5; vehicle 0%, full acetylcholine response 100%. activation, % at 3 µM. actives 0.14% (n = 360,000);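 active means activation above the run mean over all test wells plus 3 SD, cut at about 32% in these data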;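 further: peak over basal fluorescence ratio per well then scaled between controls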
# Target sequence (P08173 whole entry, looked up): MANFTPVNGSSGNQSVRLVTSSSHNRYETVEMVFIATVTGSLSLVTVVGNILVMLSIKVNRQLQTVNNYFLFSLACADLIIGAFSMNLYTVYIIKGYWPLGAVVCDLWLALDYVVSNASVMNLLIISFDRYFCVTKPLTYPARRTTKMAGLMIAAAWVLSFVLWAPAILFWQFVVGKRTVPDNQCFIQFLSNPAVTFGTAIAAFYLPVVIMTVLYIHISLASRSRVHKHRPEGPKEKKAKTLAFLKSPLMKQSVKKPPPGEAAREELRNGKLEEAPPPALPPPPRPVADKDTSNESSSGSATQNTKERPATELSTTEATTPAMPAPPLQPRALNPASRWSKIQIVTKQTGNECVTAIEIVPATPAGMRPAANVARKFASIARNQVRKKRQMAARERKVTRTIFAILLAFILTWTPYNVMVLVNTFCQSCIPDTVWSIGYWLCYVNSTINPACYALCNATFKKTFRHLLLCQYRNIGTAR
# M5 PAM: human M5 muscarinic receptor positive allosteric modulators, primary screen, CHO-K1 cells, Fluo-8 calcium fluorescence. CHO-K1 hM5, ACh EC20 PAM; 0% = ACh EC20, 100% = ACh EC100. Muscarinic acetylcholine receptor M5 (Homo sapiens), P08912. activation, % at 3 µM. actives 0.3% (n = 360,000);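 active means activation above the run cutoff, the mean activation of all test compounds plus 3 SD, cut at about 18% in these data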
#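 system = human M5 receptor in CHO-K1 cells | compound = one concentration, 3 µM final (nominal) | schedule = Post-acetylcholine fluorescence recording 140 s | signal = Fluo-8 calcium dye fluorescence, kinetic read | benchmarks = low control EC20 acetylcholine (0%), high control EC100 acetylcholine (100%) | repeats = singlicate, one well per test compound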
# CHRM4 antagonist: human M4 muscarinic receptor antagonists, primary screen, CHO cells, Fluo-8 calcium fluorescence; actives 0.73% (n = 360,000); Muscarinic acetylcholine receptor M4 (Homo sapiens), P08173; CHO-hM4 cells, ACh EC80; AID 624125, 2012; inhibition, % at 3 µM;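 active means inhibition above its plate's cutoff, the mean inhibition of sample wells plus 3 SD, cut at about 27% in these data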
# CHRM4 PAM: human M4 muscarinic receptor positive allosteric modulators, primary screen, CHO-K1 cells, Fluo-8 calcium fluorescence; Muscarinic acetylcholine receptor M4 (Homo sapiens), P08173; CHO-K1 hM4/Gqi5, ACh EC20; 0% = ACh EC20, 100% = maximal ACh; activation, % at 3 µM; actives 0.4% (n = 360,000); AID 624126, 2012;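 active means activation above its plate's cutoff, the mean activation of sample wells plus 3 SD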
# A number is an active result; – = inactive; ! = repeats disagree.
SMILES,M5 antag,CHRM5 agonist,CHRM4 agonist,M5 PAM,CHRM4 antagonist,CHRM4 PAM
CCCN(Cc1nnc(-c2cccs2)o1)C(=O)CN1C(=O)NC2(CCC(C)CC2)C1=O (stereo not given),–,–,–,–,–,–
CCOC(=O)/C=c1\s/c(=C\c2ccc(-c3ccccc3)cc2)c(=O)n1CC(=O)NCc1ccc2c(c1)OCO2,–,–,–,–,–,–
CCN(c1ccccc1)S(=O)(=O)c1ccc(NC(=O)c2nc(S(C)(=O)=O)ncc2Cl)cc1,29,–,36,–,75,–
Cc1ccc(N2CC(C(=O)N3CCC(C(=O)NC(C)(C)C)CC3)CC2=O)cc1 (stereo not given),–,–,–,–,–,–
O=C(NCC(=O)N(c1cccnc1)C(C(=O)NC1CCCCC1)c1ccccc1F)c1ccco1 (stereo not given),–,–,–,–,–,–
CC1CCCC(NC(=O)c2cccc(S(=O)(=O)N3CCOCC3)c2)C1C (stereo not given),–,–,–,–,–,16
O=C(Nc1ccccc1)Nc1ccc(F)c([N+](=O)[O-])c1,27,–,–,–,–,–
CCCC(=O)N1CCCC(c2cc(C(=O)NCc3ccccc3)no2)C1 (stereo not given),–,–,–,–,–,–
CCc1ccc(OCC(=O)Nc2ccncc2)cc1,–,–,–,–,–,–
O=[N+]([O-])c1ccc(N/N=C/c2c[nH]c3ccccc23)cc1,28.0,–,–,–,–,–
COc1cccc(C(O)c2nc(/C=C/c3ccc(C(F)(F)F)cc3)cs2)c1 (stereo not given),–,–,–,–,–,–
CC(=O)c1cccc(NS(=O)(=O)c2cc(OCC(N)=O)c(C)cc2Cl)c1,–,–,–,–,–,–
CCOC(=O)c1sc2nc(OCc3cccnc3)cc(C)c2c1N,–,–,–,–,–,32
Cc1ccc(C(=O)NCC(=O)OCC(=O)Nc2cc(S(=O)(=O)N3CCOCC3)ccc2Cl)s1,–,–,–,–,–,–
CC(C)CCN1CC(C(=O)NCc2ccc(F)cc2)CC1=O (stereo not given),–,–,–,–,–,–
OC[C@@H]1CN(Cc2ccc(-c3ccccc3)cc2)C[C@H](n2cnc3c(Nc4ccccc4)ncnc32)O1,–,–,–,–,37,–
Cc1ccc(C(=O)OCC(=O)N2CC(C)OC(C)C2)cc1 (stereo not given),–,–,–,–,–,16
Cc1ccc(C(C(=O)NCc2ccc(F)cc2)N(CCCO)C(=O)C2COc3ccccc3O2)o1 (stereo not given),–,–,–,–,41,–
CN(C/C=C/c1ccccc1[N+](=O)[O-])Cc1ccccc1,–,–,–,–,35.3,–
CC(C)C[C@H](NC(=O)c1nc[nH]c1C(=O)N1CCN(C(=O)OC(C)(C)C)CC1)C(=O)OC(C)(C)C,–,–,–,–,–,25.3
Clc1cc2nc[nH]c2cc1Cl,–,–,–,–,–,–
Cc1cc(C)cc(C(=O)NCC(=O)OCC(=O)NCC(F)(F)F)c1,–,–,–,18,–,–
O=C(CN1C(=O)NC2(CCCCC2)C1=O)Nc1ccc2c(c1)OCCCO2,–,–,–,–,–,–
C#Cc1ccc(CN2CCC(C(=O)Nc3ccc(Oc4ccccc4)nc3)CC2)cc1,–,–,–,–,–,–
CC(=O)[C@@]1(O)CC[C@H]2[C@@H]3C[C@H](C)C4=CC(=O)CC[C@]4(C)[C@H]3CC[C@@]21C,–,–,–,–,33,–
SMILES,M5 antag,CHRM5 agonist,CHRM4 agonist,M5 PAM,CHRM4 antagonist,CHRM4 PAM
Cc1ccc(C(=O)NCc2ccco2)cc1Br,–,–,–,–,–,20
O=C1NC[C@H](c2ccccc2)OC(=O)[C@H](Cc2ccc(F)cc2)CC/C=C/C[C@H]1CC(=O)N(CCO)Cc1ccccc1,–,–,–,–,26.9,–
Cc1cccc(OCCCc2c(C)n[nH]c2C)c1,–,–,–,–,–,–
CN(NS(=O)(=O)c1ccc(Br)cc1)c1nc(C(F)(F)F)nc2ccccc12,29,–,–,–,–,–
COc1ccc(NC(=O)C2CCN(c3nc(-c4ccc(OC)cc4)no3)CC2)cc1,–,–,–,–,–,–
COc1cc2c(cc1OC)CN(C(=O)c1ccc(S(=O)(=O)N3CCCCC3)cc1)CC2,–,–,–,–,–,–
CCc1ccccc1-n1c(SCC(=O)NC)nnc1-c1ccco1,–,–,–,18,–,–
CC1(C(=O)NS(=O)(=O)Cc2ccccc2)CCN1C(=O)C1(c2ccc(Cl)cc2)CC1 (stereo not given),–,–,–,–,–,–
O=C1NC(c2ccccc2)CCO1 (stereo not given),–,–,–,–,–,30
O=C1CCCN1c1ccc(S(=O)(=O)Nc2cccnc2)cc1,–,–,–,–,–,–
Cc1cccc(NS(=O)(=O)c2cc(OCC(N)=O)c(C)cc2Cl)c1,–,28,–,–,–,–
O=C(c1ccccc1)c1c2c(cc3sc4ccccc4[n+]13)-c1cccc3cccc-2c13,–,–,33,–,59,–
CC1(C(=O)NCc2ccc(C(F)(F)F)cc2)CCN1C1Cc2ccccc2C1 (stereo not given),–,–,–,–,–,–
CN(Cc1ccccc1O)CC1CCCN(CCc2ccc(Cl)cc2)C1 (stereo not given),–,–,–,–,37,–
COC(/C(=N/O)c1ccc(Cl)cc1)c1ccccc1 (stereo not given),29,–,–,–,28,–
C[C@H](NC(=O)c1nc[nH]c1C(=O)N[C@@H](CCCCN)C(=O)OC(C)(C)C)C(=O)OCc1ccccc1,–,–,–,–,–,–
CC1=CC(C)C(C[N+]2(C)CCCCC2)C(C)C1 (stereo not given),–,–,–,–,–,–
NS(=O)(=O)c1ccc(CCNC(=O)c2ccc3c(c2)N(Cc2ccccc2)CCS3)cc1,31,–,–,–,–,–
Cc1ccc(-n2c(SCC(N)=O)nc(O)cc2=O)cc1,–,–,–,–,–,–
COc1cccc(C2=NOC(C(=O)N3CCOCC3)C2)c1 (stereo not given),–,–,–,–,–,29.5
c1ccc(OCc2ccc(CCCN3CCOCC3)cc2)cc1,–,–,–,–,–,–
CSc1ccc(/C=N/NC(=O)CN2CCN(Cc3ccc(C)cc3)CC2)cc1,–,–,–,–,42.2,–
CCOC(=O)N1CCN(C(=O)C[C@@H]2C[C@@]3(C(=O)OCC)CCC=C3N(Cc3ccc4c(c3)OCO4)C2=O)CC1,–,–,–,–,–,–
COc1ccc(-n2nc(C(=O)NCC(=O)Nc3cc(OC)c(OC)c(OC)c3)c3ccccc3c2=O)cc1OC,–,–,–,–,26.6,–
CCCCCC(=O)Nc1cc(S(=O)(=O)N2CCOCC2)ccc1N1CCCC1,–,–,–,30,–,–
